The values below come from ChEMBL document CHEMBL4251566 (Eur J Med Chem, 2018).

By IC50 is commonly meant the concentration at which inhibition is half-maximal.

Molecules are shown by their SMILES.

Sequence of Tyrosine-protein kinase BTK (Q06187 whole entry): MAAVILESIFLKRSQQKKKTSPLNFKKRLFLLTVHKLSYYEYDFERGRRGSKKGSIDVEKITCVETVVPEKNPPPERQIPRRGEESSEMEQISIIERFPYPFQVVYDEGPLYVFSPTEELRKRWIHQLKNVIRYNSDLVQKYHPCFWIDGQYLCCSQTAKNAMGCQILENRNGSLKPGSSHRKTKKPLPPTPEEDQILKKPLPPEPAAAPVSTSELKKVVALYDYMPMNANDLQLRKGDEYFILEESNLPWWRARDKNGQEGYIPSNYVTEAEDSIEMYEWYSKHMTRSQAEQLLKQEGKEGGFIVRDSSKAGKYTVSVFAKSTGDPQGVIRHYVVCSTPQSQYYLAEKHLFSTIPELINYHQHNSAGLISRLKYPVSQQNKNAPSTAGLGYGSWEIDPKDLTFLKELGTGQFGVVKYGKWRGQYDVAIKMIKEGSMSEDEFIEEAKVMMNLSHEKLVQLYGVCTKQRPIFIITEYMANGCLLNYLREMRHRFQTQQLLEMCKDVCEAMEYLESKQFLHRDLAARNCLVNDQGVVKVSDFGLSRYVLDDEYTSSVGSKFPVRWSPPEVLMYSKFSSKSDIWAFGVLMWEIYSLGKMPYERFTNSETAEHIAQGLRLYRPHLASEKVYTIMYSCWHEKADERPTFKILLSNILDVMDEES

One data set has as its target Tyrosine-protein kinase BTK (Homo sapiens, UniProt Q06187). Kind of data set: Inhibition of recombinant full-length N-terminal His-tagged human BTK expressed in baculovirus infected Sf9 insect cells using Poly(4:1 Glu,Tyr) peptide substrate incubated for 60 mins by ADP-Glo luminescence assay.
Conditions: not given
On to `C=CC(=O)Nc1cccc(Nc2nc(Nc3ccc(OCC(=O)N4CCOCC4)cc3)ncc2Cl)c1`, for which the IC50 turned out to be 0.001 µM.

Turning to `C=CC(=O)Nc1cccc(Nc2nc(Nc3ccc(OCCCN4CCN(C)CC4)cc3C)ncc2Cl)c1`, the IC50 turned out to be 0.0817 µM.

As to `C=CC(=O)Nc1cccc(Nc2nc(Nc3ccc(OC)c(OCCCN4CCOCC4)c3)ncc2Cl)c1`, the IC50 came out at 0.0008 µM.

Take `C=CC(=O)Nc1cccc(Nc2nc(Nc3ccc(OCCCN4CCOCC4)cc3C)ncc2Cl)c1`: the IC50 came to 0.0893 µM.

For the molecule `C=CC(=O)Nc1cccc(Nc2nc(Nc3ccc(OCCCN4CCN(CC)CC4)c(Cl)c3)ncc2Cl)c1`, the IC50 turned out to be 0.0005 µM.

For a further data set, the target named is T1, Tyrosine-protein kinase JAK3 (Homo sapiens, UniProt P52333).
T1 sequence (P52333 whole entry): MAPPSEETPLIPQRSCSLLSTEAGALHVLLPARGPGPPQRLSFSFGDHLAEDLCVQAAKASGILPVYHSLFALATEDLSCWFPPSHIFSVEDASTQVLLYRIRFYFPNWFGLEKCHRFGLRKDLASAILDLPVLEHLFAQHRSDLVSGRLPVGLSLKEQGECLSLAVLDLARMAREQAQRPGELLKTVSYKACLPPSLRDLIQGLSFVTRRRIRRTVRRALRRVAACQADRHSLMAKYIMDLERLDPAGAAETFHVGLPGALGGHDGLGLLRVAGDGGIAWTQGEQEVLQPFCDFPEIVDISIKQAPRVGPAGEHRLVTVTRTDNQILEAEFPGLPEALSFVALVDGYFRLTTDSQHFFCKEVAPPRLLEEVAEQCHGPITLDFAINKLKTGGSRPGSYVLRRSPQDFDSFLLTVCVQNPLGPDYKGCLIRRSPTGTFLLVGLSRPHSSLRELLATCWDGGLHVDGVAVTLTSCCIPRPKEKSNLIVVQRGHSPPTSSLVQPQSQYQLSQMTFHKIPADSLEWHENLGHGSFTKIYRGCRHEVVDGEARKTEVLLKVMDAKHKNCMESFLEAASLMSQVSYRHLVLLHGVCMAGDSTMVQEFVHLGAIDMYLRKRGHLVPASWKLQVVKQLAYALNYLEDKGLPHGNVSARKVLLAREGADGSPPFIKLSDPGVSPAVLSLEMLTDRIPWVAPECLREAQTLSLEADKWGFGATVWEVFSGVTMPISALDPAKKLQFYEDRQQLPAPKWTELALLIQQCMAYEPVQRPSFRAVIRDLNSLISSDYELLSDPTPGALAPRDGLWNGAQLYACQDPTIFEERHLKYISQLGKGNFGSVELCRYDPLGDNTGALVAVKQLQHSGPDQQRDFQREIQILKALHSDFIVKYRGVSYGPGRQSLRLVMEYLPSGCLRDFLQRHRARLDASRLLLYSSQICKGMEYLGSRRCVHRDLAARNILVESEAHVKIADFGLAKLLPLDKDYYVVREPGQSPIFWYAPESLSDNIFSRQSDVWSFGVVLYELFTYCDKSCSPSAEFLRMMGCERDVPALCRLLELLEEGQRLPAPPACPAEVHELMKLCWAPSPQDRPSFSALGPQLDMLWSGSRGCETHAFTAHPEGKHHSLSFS
Description: Inhibition of recombinant N-terminal GST-tagged human JAK3 (781 to end residues) expressed in baculovirus infected Sf9 insect cells using Poly(4:1 Glu,Tyr) peptide substrate incubated for 60 mins by ADP-Glo luminescence assay.
Conditions: not given
A digest of the protocol: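 ADP-Glo luminescent kinase assay. The kinase reaction ran 60 min at room temperature in 1× kinase buffer. ADP-Glo reagent was added to stop the reaction and deplete ATP, followed by 40 min at room temperature. Detection reagent then converted ADP to ATP for a luciferase readout, followed by 30 min at room temperature. Luminescence was integrated over 0.5–1 s, and IC50 came from curve fitting.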
On to `C=CC(=O)Nc1cccc(Nc2nc(Nc3ccc(OCC(=O)N4CCOCC4)cc3)ncc2Cl)c1`, for which the IC50 was 0.00139 µM.

Regarding `C=CC(=O)Nc1cccc(Nc2nc(Nc3ccc(OCCOC)cc3)ncc2F)c1` [SPEBRUTINIB], the IC50 came out at 0.0225 µM.

Turning to `C=CC(=O)Nc1cccc(Nc2nc(Nc3ccc(OCCCN4CCN(C)CC4)cc3C)ncc2Cl)c1`, the IC50 amounted to 0.0911 µM.

Consider `C=CC(=O)Nc1cccc(Nc2nc(Nc3ccc(OC)c(OCCCN4CCOCC4)c3)ncc2Cl)c1`, for which the IC50 was found to be 0.00069 µM.

For the molecule `C=CC(=O)Nc1cccc(Nc2nc(Nc3ccc(OCCCN4CCOCC4)cc3C)ncc2Cl)c1`, the IC50 was over 0.1 µM.

In the case of `C=CC(=O)Nc1cccc(Nc2nc(Nc3ccc(OCCCN4CCN(CC)CC4)c(Cl)c3)ncc2Cl)c1`, the IC50 was 0.00091 µM.

The test system of the next data set is Ramos. Kind of data set: Antiproliferative activity against human Ramos cells after 72 hrs by CCK-8 assay.
Conditions: not given
For orientation: Formazan colour is commonly taken as a measure of viable cells.
For `C=CC(=O)N1CCC[C@@H](n2nc(-c3ccc(Oc4ccccc4)cc3)c3c(N)ncnc32)C1` [IBRUTINIB], the IC50 stood at 6.62 µM.

Molecule `C=CC(=O)Nc1cccc(Nc2nc(Nc3ccc(OCC(=O)N4CCOCC4)cc3)ncc2Cl)c1` registered an IC50 of 25.6 µM.

Turning to `C=CC(=O)Nc1cccc(Nc2nc(Nc3ccc(OCCOC)cc3)ncc2F)c1` [SPEBRUTINIB], the IC50 was found to be 14.2 µM.

Turning to `C=CC(=O)Nc1cccc(Nc2nc(Nc3ccc(OCCCN4CCN(C)CC4)cc3C)ncc2Cl)c1`, the IC50 came out at 22.6 µM.

Regarding `C=CC(=O)Nc1cccc(Nc2nc(Nc3ccc(OC)c(OCCCN4CCOCC4)c3)ncc2Cl)c1`, half-maximal inhibition (IC50) required 7.31 µM.

`C=CC(=O)Nc1cccc(Nc2nc(Nc3ccc(OCCCN4CCOCC4)cc3C)ncc2Cl)c1` returned an IC50 of 18.7 µM.

Molecule `C=CC(=O)Nc1cccc(Nc2nc(Nc3ccc(OCCCN4CCN(CC)CC4)c(Cl)c3)ncc2Cl)c1` returned an IC50 of 5.72 µM.

The test system of another data set is Raji. Kind of data set: Antiproliferative activity against human Raji cells after 72 hrs by CCK-8 assay. The class given is functional, cell-based.
Conditions: not given
A digest of the protocol: (§1)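 CCK-8 viability assay. Cells were seeded at 3000/well in RPMI-1640 with 10% FBS at 37 °C, 5% CO2, for 4 h before treatment. Exposure was 72 h at five concentrations (1.25, 5, 10, 20, 40 µM), each in five replicates. Absorbance was read at 450 nm. IC50 came from dose-response curves, as the mean of at least three separate experiments.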
Consider `C=CC(=O)N1CCC[C@@H](n2nc(-c3ccc(Oc4ccccc4)cc3)c3c(N)ncnc32)C1` [IBRUTINIB], for which the midpoint of inhibition, the IC50, lay at 20.9 µM.

For the molecule `C=CC(=O)Nc1cccc(Nc2nc(Nc3ccc(OCC(=O)N4CCOCC4)cc3)ncc2Cl)c1`, the IC50 came out at 5.68 µM.

`C=CC(=O)Nc1cccc(Nc2nc(Nc3ccc(OCCOC)cc3)ncc2F)c1` [SPEBRUTINIB]: the IC50 is 25.3 µM.

Take `C=CC(=O)Nc1cccc(Nc2nc(Nc3ccc(OCCCN4CCN(C)CC4)cc3C)ncc2Cl)c1`: half-maximal inhibition (IC50) was put at 25 µM.

As to `C=CC(=O)Nc1cccc(Nc2nc(Nc3ccc(OC)c(OCCCN4CCOCC4)c3)ncc2Cl)c1`, half-maximal inhibition (IC50) required 3.86 µM.

In the case of `C=CC(=O)Nc1cccc(Nc2nc(Nc3ccc(OCCCN4CCOCC4)cc3C)ncc2Cl)c1`, the IC50 came out at 25.5 µM.

`C=CC(=O)Nc1cccc(Nc2nc(Nc3ccc(OCCCN4CCN(CC)CC4)c(Cl)c3)ncc2Cl)c1` gave an IC50 of 11.4 µM.

The subject of another data set is NAMALVA. Kind of data set: Antiproliferative activity against human NAMALWA cells after 72 hrs by CCK-8 assay. The data set is classed as functional, cell-based.
Conditions: not given
The method, boiled down: as §1
Regarding `C=CC(=O)N1CCC[C@@H](n2nc(-c3ccc(Oc4ccccc4)cc3)c3c(N)ncnc32)C1` [IBRUTINIB], the IC50 came out at 10.5 µM.

In turn, `C=CC(=O)Nc1cccc(Nc2nc(Nc3ccc(OCC(=O)N4CCOCC4)cc3)ncc2Cl)c1` displayed an IC50 of 4.42 µM.

`C=CC(=O)Nc1cccc(Nc2nc(Nc3ccc(OCCOC)cc3)ncc2F)c1` [SPEBRUTINIB] had a concentration for half-maximal inhibition (IC50) of 3.42 µM.

`C=CC(=O)Nc1cccc(Nc2nc(Nc3ccc(OCCCN4CCN(C)CC4)cc3C)ncc2Cl)c1` showed an IC50 of 24.6 µM.

`C=CC(=O)Nc1cccc(Nc2nc(Nc3ccc(OC)c(OCCCN4CCOCC4)c3)ncc2Cl)c1` had an IC50 of 5.17 µM.

The molecule `C=CC(=O)Nc1cccc(Nc2nc(Nc3ccc(OCCCN4CCOCC4)cc3C)ncc2Cl)c1` gave an IC50 of 28 µM.

Molecule `C=CC(=O)Nc1cccc(Nc2nc(Nc3ccc(OCCCN4CCN(CC)CC4)c(Cl)c3)ncc2Cl)c1` gave an IC50 of 2.41 µM.

For a further data set, the system named is PBMC. Kind of data set: Cytotoxicity against human PBMCs assessed as induction of morphological changes at <10 uM after 24 hrs by AO/PI staining-based phase contrast microscopy. The data set is classed as cell-based.
Conditions: not given
On to `C=CC(=O)N1CCC[C@@H](n2nc(-c3ccc(Oc4ccccc4)cc3)c3c(N)ncnc32)C1` [IBRUTINIB], for which the Activity was 50%.

The test system of a further data set is Ramos. Description: Induction of apoptosis in human Ramos cells assessed as necrotic cells at 10 uM after 72 hrs by Annexin V-FITC/propidium iodide staining based flow cytometry (reference value: 0.7%). The class given is functional.
Conditions: not given
For orientation: Flow cytometry measures light scatter and fluorescence of single cells or particles in a stream.
As for `C=CC(=O)N1CCC[C@@H](n2nc(-c3ccc(Oc4ccccc4)cc3)c3c(N)ncnc32)C1` [IBRUTINIB], the Activity was found to be 0.1%.

As for `C=CC(=O)Nc1cccc(Nc2nc(Nc3ccc(OCCOC)cc3)ncc2F)c1` [SPEBRUTINIB], the Activity is 4.3%.

For a further data set, the system named is Ramos. Description: Induction of apoptosis in human Ramos cells assessed as late apoptotic cells at 10 uM after 72 hrs by Annexin V-FITC/propidium iodide staining based flow cytometry (reference value: 0.5%). The class given is functional.
Conditions: not given
On to `C=CC(=O)Nc1cccc(Nc2nc(Nc3ccc(OCCOC)cc3)ncc2F)c1` [SPEBRUTINIB], for which the Activity turned out to be 20.4%.

The subject of another data set is Ramos. Kind of data set: Induction of apoptosis in human Ramos cells assessed as early apoptotic cells at 10 uM after 72 hrs by Annexin V-FITC/propidium iodide staining based flow cytometry (reference value: 0.0%).
Conditions: not given
The data set is classed as functional.
Consider `C=CC(=O)N1CCC[C@@H](n2nc(-c3ccc(Oc4ccccc4)cc3)c3c(N)ncnc32)C1` [IBRUTINIB], for which the Activity is recorded as 37%.

With `C=CC(=O)Nc1cccc(Nc2nc(Nc3ccc(OCCOC)cc3)ncc2F)c1` [SPEBRUTINIB], the Activity was 21.1%.

In another data set the test system is Ramos. Kind of data set: Induction of apoptosis in human Ramos cells assessed as viable cells at 10 uM after 72 hrs by Annexin V-FITC/propidium iodide staining based flow cytometry (reference value: 98.7%). The class given is functional. Conditions: read-out: Activity.
`C=CC(=O)N1CCC[C@@H](n2nc(-c3ccc(Oc4ccccc4)cc3)c3c(N)ncnc32)C1` [IBRUTINIB]: the viability at 10 µM is 52%.

Take `C=CC(=O)Nc1cccc(Nc2nc(Nc3ccc(OCCOC)cc3)ncc2F)c1` [SPEBRUTINIB]: the viability at 10 µM is 54.2%.

Another data set concerns Ramos. Description: Induction of apoptosis in human Ramos cells assessed as total apoptosis rate at 10 uM after 72 hrs by Annexin V-FITC/propidium iodide staining based flow cytometry relative to control.
Conditions: not given
For `C=CC(=O)N1CCC[C@@H](n2nc(-c3ccc(Oc4ccccc4)cc3)c3c(N)ncnc32)C1` [IBRUTINIB], the Activity was determined as 47.9%.

For `C=CC(=O)Nc1cccc(Nc2nc(Nc3ccc(OCCOC)cc3)ncc2F)c1` [SPEBRUTINIB], the Activity was found to be 41.5%.
